The list is not random: actives were taken first. Their share in the collection is about 6%.
Ecoli WT expand – blocks growth of wild type E. coli BW25113; 98,000 compounds, 0.15% hits; OD600 absorbance; AID 710; growth inhibition, % at 100 µM;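 active = growth inhibition above about 50% at one test dose, limit read from the data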;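 note: growth measured after 20 h incubation at 37 °C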
EphB4 antag – antagonists of human EphB4-ephrin-B2 interaction | P54760 | EphB4 LBD / TNYL-RAW-Alexa532 peptide, fluorescence polarization | inhibition, % at 7 µM | 97,000 compounds, 0.15% hits;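 active = inhibition above the screen-wide mean inhibition plus 3 SD, cut at about 15% in these data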;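 note: 0% = DMSO wells and 100% = excess unlabeled TNYL-RAW peptide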
Target sequence (P54760 whole entry, looked up, the tested form may be a part): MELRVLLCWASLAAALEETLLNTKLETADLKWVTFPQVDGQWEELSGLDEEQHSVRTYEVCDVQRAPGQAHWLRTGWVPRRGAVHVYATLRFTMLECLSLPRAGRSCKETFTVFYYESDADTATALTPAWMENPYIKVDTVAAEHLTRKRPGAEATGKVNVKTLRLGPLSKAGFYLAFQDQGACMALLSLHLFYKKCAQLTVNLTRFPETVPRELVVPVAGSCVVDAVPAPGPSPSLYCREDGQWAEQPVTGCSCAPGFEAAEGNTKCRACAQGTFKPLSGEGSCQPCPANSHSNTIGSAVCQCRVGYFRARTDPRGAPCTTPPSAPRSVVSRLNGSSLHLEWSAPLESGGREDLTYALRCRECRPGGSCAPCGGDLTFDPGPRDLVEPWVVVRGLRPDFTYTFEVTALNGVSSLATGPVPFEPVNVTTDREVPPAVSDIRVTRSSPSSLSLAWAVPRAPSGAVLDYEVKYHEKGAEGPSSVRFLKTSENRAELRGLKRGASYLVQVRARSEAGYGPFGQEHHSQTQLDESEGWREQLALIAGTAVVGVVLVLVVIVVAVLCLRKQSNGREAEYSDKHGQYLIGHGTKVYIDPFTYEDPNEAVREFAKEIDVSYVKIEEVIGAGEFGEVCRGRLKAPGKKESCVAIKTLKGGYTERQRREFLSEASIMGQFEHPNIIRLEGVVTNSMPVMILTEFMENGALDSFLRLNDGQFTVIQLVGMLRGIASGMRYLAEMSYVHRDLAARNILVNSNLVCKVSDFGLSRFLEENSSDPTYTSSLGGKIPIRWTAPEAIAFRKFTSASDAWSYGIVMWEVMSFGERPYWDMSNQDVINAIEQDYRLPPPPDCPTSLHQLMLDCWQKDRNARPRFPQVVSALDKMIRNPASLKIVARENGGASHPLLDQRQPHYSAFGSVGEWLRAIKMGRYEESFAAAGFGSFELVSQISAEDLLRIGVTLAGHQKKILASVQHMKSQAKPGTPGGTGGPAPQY
tolC growth inh – E. coli tolC mutant growth inhibition | 65,000 compounds, 2.2% hits | growth inhibition, % at 10 µM (by protocol) | E. coli BW25113 tolC mutant growth, OD615 | AID 573;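 active = growth inhibition at or above a cutoff equal to the mean over every tested compound plus 3 SD, cut at about 60% in these data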;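 note: growth measured after 20 h incubation at 37 °C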
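Test system: tolC-deleted E. coli BW25113 | Medium: LB with kanamycin 50 µg/mL | Compound dosing: Single concentration, 10 µM final per compound | Schedule: 37 °C, 20 h exposure | Measured by: OD at 615 nm | Evaluation: Percent growth inhibition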
PostGolgi ctrl – yeast control strain growth, post-Golgi counter-screen. 98,000 compounds, 5% hits. efflux-deficient yeast background strain, growth absorbance A615, 16 h. inhibition, % at 10 µM
PostGolgi yeast – growth inhibition of a yeast mutant, post-Golgi transport screen. post-Golgi transport phenotypic cell assay. inhibition, % at 10 µM. 98,000 compounds, 0.9% hits. AID 739;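 note: yeast cells grown in 1536-well plates; yeast grown about 18 h at 30C before absorbance read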
Active calls of the source: *; / = no result shown. Cut-off read from the data, not from the text of the source, unless noted: active = inhibition above about 30%; inactive = the rest.

SMILES	Ecoli WT expand	EphB4 antag	tolC growth inh	PostGolgi ctrl	PostGolgi yeast
CCOC(=O)C1=C(N)Oc2c(c(=O)[nH]c3ccccc23)C1c1ccccc1 (centres undefined)	-2	2	/	3	-3
Oc1[nH]c2ccccc2c1N=Nc1nc2ccccc2s1	-5	15*	/	18	0
O=C(CCSc1nnc(-c2ccncc2)o1)Nc1ccccc1Cl	7	-1	/	1	-4
CC(C)Oc1ccc(/C(O)=C2/C(=O)C(=O)N(CCN(C)C)C2c2ccco2)cc1 (centres undefined)	-1	3	15	2	41*
Cc1cccc(N2CCN(C(=O)C34CC5CC(CC(C5)C3)C4)CC2)c1C	-6	2	63*	51*	-4
CN(C)/C=C/C(=O)c1nnn(C2CCCCC2)c1NC1CCCCC1	5	-6	6	31*	-6
COc1ccc(Cl)cc1NC(=O)c1nc2nc(C)cc(C(F)F)n2n1	-2	-8	-5	14	-3
CCC(=O)Nc1cc(C)c(NC(=O)c2ccccc2OC)cn1	5	-4	-9	6	-9
COc1ccc(Nc2nc(NC(C)(C)C)nc(N3CCCC3)n2)c(OC)c1	-17	1	/	63*	5
CSCCC1NC(=O)N(CC(=O)Nc2cccc3ccccc23)C1=O (centres undefined)	1	2	/	16	-1
Cc1c(C(=O)N/N=C/c2ccccc2)sc(=S)n1C	-3	4	/	38*	7
COc1ccc(OC)c(NC(=O)Nc2ccccc2C)c1	2	-7	19	14	24
CC(C)OC(=O)c1nnn(-c2nonc2N)c1CSc1ccccn1	8	-3	0	37*	9
COc1ccc(-c2c(S(=O)(=O)c3ccccc3)cnn2-c2ccccc2)cc1	-15	-3	/	23	-5
CC(=O)Nc1ccc(N2C(C(C)=O)=NN(c3ccc(Cl)cc3)C2c2sccc2C)cc1 (centres undefined)	/	17*	/	/	/
Cn1nc(-c2ccc(C(=O)Nc3cccc(Cl)c3)cc2)c2ccccc2c1=O	2	-27	/	0	6
Cn1c(=O)[nH]c(=O)c2c1nc(CN1CCN(c3cccc(Cl)c3)CC1)n2Cc1ccccc1Cl	-2	/	21	51*	8
CN1C(=O)C2(N=c3ccccc3=N2)c2ccccc21	-2	-4	6	27	5
COc1ccc(N2C(=O)CSC23C(=O)N2c4c(cccc43)C(C)=CC2(C)C)cc1 (centres undefined)	-4	3	/	32*	3
CCc1nnc(NC(=O)C2Cc3ccccc3CN2S(=O)(=O)c2cccs2)s1 (centres undefined)	-6	2	19	14	-5
O=C(c1sc2ccccc2c1Cl)N(Cc1ccccc1Cl)C1CCS(=O)(=O)C1 (centres undefined)	-10	5	/	31*	6
Cc1ccc(SCC(=O)NC(=O)NCc2ccco2)cc1C	-4	-7	/	12	5
COC(=O)c1cc(=O)n(Cc2cccs2)c(=NCc2cccs2)s1	-11	2	-8	31*	9
O=C(N/N=C/c1ccc(-c2cccc(C(F)(F)F)c2)o1)c1ccccc1Br	-4	-8	/	8	0
Cc1ccc(SCCNC(=O)c2cccc([N+](=O)[O-])c2C)cc1	5	4	/	26	9
SMILES	Ecoli WT expand	EphB4 antag	tolC growth inh	PostGolgi ctrl	PostGolgi yeast
O=c1c2c(nc3c(-c4ccc(Cl)cc4)c[nH]n13)CCCC2	-2	-2	100*	8	-9
Cc1cccc(NC(=O)CCc2ccc(S(=O)(=O)NC3CCCCC3)cc2)c1	-8	6	/	-2	4
COC(=O)c1[nH]c2cccc(OC)c2c1NC(=O)CN1CC2(C)CC1CC(C)(C)C2 (centres undefined)	-4	4	62*	9	3
CC(Cc1ccccc1)NC(=O)CSc1nc2nc3c(cc2c(=O)n1-c1ccccc1)COC(C)(C)C3 (centres undefined)	7	8	/	0	-4
CN1CCN(c2nc(-c3ccncc3)nc3ccccc23)CC1	2	5	14	-1	-3
COC(=O)C(C)N(C(=O)c1cccc2ccccc12)c1c(C)cccc1C (centres undefined)	-9	4	/	36*	10
CCCCn1c(=O)[nH]c(=O)c2c1nc(-c1ccsc1)n2Cc1ccccc1	-1	1	/	31*	-6
C=CCn1c(SCn2nnc3ccccc3c2=O)nnc1C1CCCCC1	-1	5	10	32*	-7
Cc1cccc(NC(=O)Cn2cnc3c(cnn3-c3ccc(F)cc3)c2=O)c1C	-4	/	3	46*	-5
CC1Cc2ccccc2N1C(=O)CSc1ccccc1 (centres undefined)	3	7	/	10	-2

Screening results from PubChem.
